Source: PubChem (Broad Institute)
CSC inhib – cancer stem cell inhibition | cancer stem cell-like cells viability, luminescence | inhibition, % at 7.5 µM | hit rate 1.1% among 300,000 | AID 2717; in the data active = inhibition above about 75%; tested in HMLE shEcad cells
Calb FLC – affects C. albicans growth with fluconazole. C. albicans CaCi-2 (fluconazole-resistant clinical isolate) + fluconazole, Alamar Blue growth, 48 h. growth inhibition, % (concentration not given with the values). hit rate 0.57% among 300,000. AID 1979;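 active = growth inhibition above about 58% in most replicates, limit read from the data, passing the limit was not always enough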;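 note: all wells also contain fluconazole at 8 µg/ml as a sub-toxic cotreatment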
Beta apoptosis – beta cell apoptosis inhibition. INS-1E cytokine-induced death, ATP luminescence, 48 h; percent of positive-control rescue, neutral wells zero. protection from apoptosis, % (no concentration beside the values). AID 435005. hit rate 0.8% among 300,000;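 active = Every replicate reaches about 75%, or at least half do and their mean reaches it too, limit read from the data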;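 note: higher means more ATP so stronger rescue from cytokine killing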
HIF activator – HIF pathway transcriptional activation | U2OS HRE-luciferase reporter, luminescence; normalized: DMSO 0%, desferrioxamine 100% | activation, % at 7.5 µM (by protocol) | hit rate 0.32% among 300,000;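 active = mean activation of at least 10% of the iron chelator positive control signal, with at least half of replicates also reaching 10%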
PolyA inh – inhibitors of polyadenylation in S. cerevisiae; S. cerevisiae SKY197-pL101 polyadenylation reporter, beta-gal luminescence; efflux-impaired pdr1/pdr3 knockout yeast; score 100 = 6 SD above DMSO; activity score, % at 12 µM; hit rate 0.02% among 300,000; AID 1875;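 active = lowest replicate activity score at least 50, where 100 means six control SD above control mean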;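 note: yeast exposed to compound for 9 h at 30 °C; higher score means more reporter readthrough which indicates perturbed polyadenylation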
T cruzi repl – blocks replication of Trypanosoma cruzi | T. cruzi beta-gal in NIH3T3, luminescence, 90 h | AID 1885 | hit rate 1.4% among 300,000 | inhibition, % (no concentration beside the values);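 active = mean inhibition across valid replicates above about 55%, limit read from the data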;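 note: signal also drops with host cell toxicity which is not excluded here; higher percent means less beta-gal luminescence so fewer parasites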
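Assay system: NIH/3T3 host cells with β-galactosidase reporter T. cruzi; input: 5,000 host fibroblasts per well; compound: single 50 nL compound addition per well in DMSO; timing: ≥90 h infection period, 3 h prior cell attachment; measured by: GalScreen β-gal luminescence, detergent lysis, 60 min; evaluation: percent inhibition of parasite-derived β-gal signal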
Numbers stand for hits; . = inactive; ? = inconclusive; / = not tested or not shown. Only some compounds are listed: those with a hit (about 3.1% of all), similar ones and a draw of the others.

SMILES	CSC inhib	Calb FLC	Beta apoptosis	HIF activator	PolyA inh	T cruzi repl
O=C(Nc1cccc2ccccc12)c1ccc([N+](=O)[O-])o1	.	86.2	.	.	.	.
O=C(CCC(=O)c1ccccc1)Nc1ccccc1	.	.	.	.	.	.
COC1=C(Nc2ccc(C)cc2)C(=O)c2ccccc2C1=O	.	.	.	.	.	.
COc1ccc(-c2sc3ccccc3c2-c2ccc(O)cc2)cc1	107	/	.	/	/	/
Cc1ccc2nc(-c3ccccn3)c(Nc3ccccc3C)n2c1	?	.	101.0	22.0	.	61.7
CC(C(=O)c1ccc(-c2ccccc2)cc1)[n+]1ccccc1 (stereo not drawn)	.	.	.	.	.	.
CCN(CC)CCN(C(=O)c1ccc(S(=O)(=O)N2CCCCC2)cc1)c1nc2cc3c(cc2s1)OCO3	.	.	.	.	.	62.8
COc1ccc(Nc2nc(-c3ccccc3O)nc3ccccc23)cc1	80.6	.	.	.	.	.
CCOC(=O)c1ccc(NC(=O)c2cc3c(s2)CCC3)cc1	.	.	.	.	.	.
C/C(CC(=O)Nc1ccc(Cl)c(C(F)(F)F)c1)=N\NC(=O)c1cc2ccccc2cc1O	76	.	.	.	.	.
COc1cccc(/C=C/C(=O)OCC(=O)Nc2nnc(-c3ccccc3)o2)c1	.	.	.	.	.	.
CC1CCN(c2ccccc2NC(=O)c2ccc([N+](=O)[O-])o2)CC1	/	.	.	.	.	.
CCCSc1nc2cc(C)c(C)cc2n1CC(C)O (stereo not drawn)	.	.	.	.	.	.
CN(c1ccccc1C(=O)Nc1cccc([N+](=O)[O-])c1)S(C)(=O)=O	.	.	.	.	.	.
O=C1C2C(c3ccccc3)(C(=O)N1c1ccc(Cl)cc1)C2(c1ccccc1)c1ccccc1 (stereo not drawn)	75.4	?	.	.	.	.
COc1ccc(OC)c(CNC(=O)c2nn(C)c3c2CS(=O)(=O)c2ccccc2-3)c1	.	.	.	.	.	.
COC(=O)c1ccc(CN(c2ccccn2)S(=O)(=O)c2ccccc2)cc1	.	.	.	.	.	.
CC(=O)NC(c1ccc2ccccc2c1)c1ccc2cccnc2c1O (stereo not drawn)	102.4	.	/	89.9	.	61.3
Cn1c(-c2c(N)n(CCc3ccccc3)c3nc4ccccc4nc23)nc2ccccc21	.	93.6	.	.	.	.
COc1cc(OC)cc(C(=O)N[C@H](C(=O)NC2=NCCS2)C(C)C)c1	.	/	.	/	/	/
COc1cccc(-c2nnc(NC(=O)c3ccc4ncsc4c3)o2)c1	.	107.0	.	.	.	.
COC(=O)c1cc(OC)nc2ccc(Br)cc12	.	.	.	.	.	.
Cc1ccc(NC2CCCN(C(=O)CSc3ccncc3)C2)cc1C (stereo not drawn)	.	.	.	.	.	56
CCN(C[C@H]1N[C@@](Cc2ccccc2)(C(=O)OC)[C@H]2C(=O)N(C)C(=O)[C@@H]12)S(=O)(=O)c1ccc(OC)cc1	.	/	.	/	/	/
CC1CN(CCOc2ccc([N+](=O)[O-])cc2)CC(C)O1 (stereo not drawn)	.	.	.	.	.	.
SMILES	CSC inhib	Calb FLC	Beta apoptosis	HIF activator	PolyA inh	T cruzi repl
Cc1ccc(C(=O)c2coc3c2C(=O)C(=O)c2ccccc2-3)cc1	.	80	.	.	.	.
NS(=O)(=O)c1ccc(N/N=C/c2cn(-c3ccccc3)nc2-c2cccs2)c([N+](=O)[O-])c1	96.0	.	108.2	.	.	67.4
Cc1ccccc1Nc1c(-c2cccnc2)nc2ccc(Br)cn12	.	.	.	.	.	.
Cc1ccc(N2NC3(CCN(C(N)=O)CC3)NC2=O)cc1	.	106	.	.	.	.
O=C(Nc1ccc(N2CCCCC2)cc1)c1ccc([N+](=O)[O-])o1	.	.	.	.	.	.
Cc1ccc(NCc2ccc(C)s2)cc1	.	.	.	.	.	71
